Calls of active or inactive are those of the source. The rule behind the calls is not given here.

The values that follow come from ChEMBL document CHEMBL1153949, “Design, synthesis, and structure-activity relationship of substrate competitive, selective, and in vivo active triazole and thiadiazole inhibitors of the c-Jun N-terminal kinase” (J Med Chem, 2009).

The target of data set [1] is Mitogen-activated protein kinase 14 (Homo sapiens, UniProt Q16539). Nature of the data set: Inhibition of p38alpha.
The next data set deals with Furin (Homo sapiens, UniProt P09958). Nature of the data set: Inhibition of furin.
Data set [2] in a line: Displacement of biotin-labeled pep-JIP11 from JNK at 100 uM by DELFIA assay. The method, boiled down: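 GST-JNK added at 10 nM final with Eu-anti-GST antibody (1.9 nM) and compound in DMSO. Incubated 1 hr at 0 °C, washed 5 times, enhancement solution added, and Eu fluorescence read after 10 min (ex 340, em 615 nm). Controls: unlabeled peptide and no-compound blanks.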
A short description of data set [3]: Inhibition of JNK at 100 uM by time-resolved FRET assay. The method, boiled down:
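LanthaScreen TR-FRET kinase assay. JNK 35 ng/mL with ATF2 substrate 400 nM and ATP 200 μM in 50 mM HEPES pH 7.5, 10 mM MgCl2, 1 mM EGTA, 0.01% Brij-35, with compound. Reaction ran 1 hr at room temperature. Terbium-labeled antibody plus EDTA added, incubated another hour, and read as the 520/495 nm emission ratio.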

The target of data set [4] is RAC-alpha serine/threonine-protein kinase (Homo sapiens) (UniProt P31749). Briefly: Inhibition of AKT1 at 100 uM.
Data set [5] in a line: Inhibition of lethal factor.
A short description of data set [6]: Displacement of biotin-labeled pep-JIP11 from JNK by DELFIA assay.
A short description of data set [7]: Selectivity for JNK over p38 alpha.
Data set [8] is described as follows: Inhibition of TNF-alpha-stimulated JNK phosphorylation expressed in HeLa cells by time-resolved FRET assay. It counts as cell-based. The method, boiled down:
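HeLa cells stably expressing GFP-c-Jun(1–79), seeded at 10000/well in phenol red-free Opti-MEM with 1% charcoal/dextran-treated FBS, incubated overnight. Compound pretreatment 60 min, then TNF-α 2 ng/ml for 30 min. Cells lysed in buffer containing 2 nM Tb-anti-phospho-c-Jun (Ser73) antibody and equilibrated 1 hr at room temperature. TR-FRET read at 520/490 nm; EC50 taken from the concentration series.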

A further data set concerns Mus musculus. Nature of the data set: Enhancement of insulin insensitivity in BKS.Cg-+Lepr'db/-+Lepr'db/OlaHsd db/db mouse model assessed as reduction in blood glucose levels at 25 mg/kg, ip administered 30 mins before insulin injection. More on the design: dose 25 mg/kg. It is filed as functional, organism-based. The method, boiled down:
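Male db/db mice, 11 weeks old, randomized by blood glucose and fasted 6 h. Compound given at 25 mg/kg i.p., then bovine insulin 0.75 mg/kg i.p. 30 min later. Blood glucose read from tail snips with a hand-held meter at set time points; food returned at 3 h. n=6; means ± S.D.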

Data set [9] can be described thus: Metabolic stability in rat liver microsomes at 4 uM. It counts as ADME, Microsome.

Chain of Furin (P09958 whole entry): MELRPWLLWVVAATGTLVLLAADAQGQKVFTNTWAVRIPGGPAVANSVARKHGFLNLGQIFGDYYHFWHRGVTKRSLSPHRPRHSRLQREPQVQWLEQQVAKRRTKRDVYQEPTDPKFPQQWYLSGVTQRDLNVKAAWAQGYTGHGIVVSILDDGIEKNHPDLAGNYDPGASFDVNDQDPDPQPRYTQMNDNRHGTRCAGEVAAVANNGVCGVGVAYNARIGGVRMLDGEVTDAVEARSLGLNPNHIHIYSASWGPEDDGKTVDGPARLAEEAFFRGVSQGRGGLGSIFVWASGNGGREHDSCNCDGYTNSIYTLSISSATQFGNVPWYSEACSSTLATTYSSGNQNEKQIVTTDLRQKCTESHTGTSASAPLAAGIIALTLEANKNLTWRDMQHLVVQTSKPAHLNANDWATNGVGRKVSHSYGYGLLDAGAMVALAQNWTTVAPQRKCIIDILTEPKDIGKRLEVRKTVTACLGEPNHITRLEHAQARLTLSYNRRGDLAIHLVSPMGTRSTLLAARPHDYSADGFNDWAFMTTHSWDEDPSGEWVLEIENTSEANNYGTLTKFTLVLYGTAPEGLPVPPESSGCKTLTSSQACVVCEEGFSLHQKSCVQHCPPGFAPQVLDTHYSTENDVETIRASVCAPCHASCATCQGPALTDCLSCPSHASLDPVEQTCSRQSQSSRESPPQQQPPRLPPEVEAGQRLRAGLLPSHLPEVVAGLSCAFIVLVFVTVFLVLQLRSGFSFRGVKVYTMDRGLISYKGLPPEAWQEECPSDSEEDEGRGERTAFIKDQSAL
Chain of Mitogen-activated protein kinase 14 (Q16539 whole entry): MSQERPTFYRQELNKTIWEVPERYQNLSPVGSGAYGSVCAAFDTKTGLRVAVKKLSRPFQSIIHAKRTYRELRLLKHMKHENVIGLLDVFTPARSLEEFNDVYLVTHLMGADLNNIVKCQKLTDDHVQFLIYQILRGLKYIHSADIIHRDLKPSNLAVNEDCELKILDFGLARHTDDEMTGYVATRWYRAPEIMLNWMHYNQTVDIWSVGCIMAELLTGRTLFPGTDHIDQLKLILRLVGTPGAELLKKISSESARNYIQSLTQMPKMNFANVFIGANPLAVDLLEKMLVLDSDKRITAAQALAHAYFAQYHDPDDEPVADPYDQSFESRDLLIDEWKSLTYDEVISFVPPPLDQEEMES
Chain of RAC-alpha serine/threonine-protein kinase (Homo sapiens) (P31749 whole entry): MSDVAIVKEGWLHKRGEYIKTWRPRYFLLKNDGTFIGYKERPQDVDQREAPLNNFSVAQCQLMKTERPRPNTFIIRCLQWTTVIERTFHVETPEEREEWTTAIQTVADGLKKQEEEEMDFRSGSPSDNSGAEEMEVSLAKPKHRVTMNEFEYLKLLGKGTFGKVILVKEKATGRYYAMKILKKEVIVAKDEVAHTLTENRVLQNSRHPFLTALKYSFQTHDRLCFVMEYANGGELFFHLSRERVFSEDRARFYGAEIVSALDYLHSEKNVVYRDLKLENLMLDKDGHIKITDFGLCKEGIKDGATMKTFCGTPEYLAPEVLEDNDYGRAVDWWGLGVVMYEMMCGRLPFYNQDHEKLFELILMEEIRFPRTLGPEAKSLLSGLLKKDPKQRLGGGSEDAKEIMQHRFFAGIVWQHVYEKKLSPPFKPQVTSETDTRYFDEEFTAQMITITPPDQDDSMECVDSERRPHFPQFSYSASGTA

For `O=c1[nH]nc(Sc2ncc([N+](=O)[O-])s2)n1-c1ccc([N+](=O)[O-])cc1`, the IC50 in [1] is over 100 µM; at Furin, over 50 µM.
On to `O=[N+]([O-])c1ccc(CSc2nnc(SCc3ccc([N+](=O)[O-])cc3)s2)cc1`, for which the inhibition result in data set [2] is “inactive”.
As for `COc1ccc(CSc2nnc(SCc3ccc(OC)cc3)s2)cc1`, in data set [2], the inhibition result was “inactive”.
As for `Oc1nnc(SCc2ccccc2)n1-c1ccc2c(c1)OCCO2`, in data set [2], the inhibition entry was “inactive”. The same compound returned an inhibition in data set [3] of 2%.
Take `O=[N+]([O-])c1cnc(Sc2nnc(Sc3ncc([N+](=O)[O-])s3)s2)s1`: the figures for the IC50 (in data set [1]; on Furin; in data set [5]) were over 100 µM, over 50 µM and over 100 µM, respectively. In addition, the inhibition in data set [4] was 27%.
For the compound `Nc1nnc(SCc2ccc(F)cc2)s1`, the IC50 in [6] is over 1 µM.
On to `CCCCSc1nnc(O)n1-c1ccccc1`, for which the inhibition result in data set [2] is “inactive”. For the same compound, the inhibition in data set [3] was determined as 25%.
Turning to `Nc1nnc(Sc2ncc([N+](=O)[O-])s2)s1`, the Ratio IC50 in data set [7] was found to be 142. For the same compound, the Activity result in [6] was “Dose-dependent effect”. Besides, the IC50 in [1] is over 100 µM; against Furin, over 50 µM; in data set [5] it was over 100 µM. In addition, in data set [4], the inhibition is 11%. This compound gave an EC50 in [8] of 6.23 µM. In addition, the result in the data set on Mus musculus was Active. The half-life at 4 µM in data set [9] was determined as 27 min.
Take `c1ccc(CSc2nnc(SCc3ccccc3)s2)cc1`: the inhibition entry in data set [2] was “inactive”.
Consider `O=[N+]([O-])c1ccc(Sc2nnc(O)n2-c2ccccc2)s1`, for which the inhibition amounted to 55% in data set [2] and 22% in [3].
Turning to `O=[N+]([O-])c1cccc(CSc2nnc(SCc3cccc([N+](=O)[O-])c3)s2)c1`, the inhibition entry in data set [2] is “inactive”.
Regarding `Cn1cccc1-c1nnc(Sc2ncc([N+](=O)[O-])s2)n1-c1ccc(Cl)cc1Cl`, the IC50 is over 100 µM in data set [1], over 50 µM against Furin and over 100 µM in [5]. Also, in data set [4], the inhibition worked out at 14%.
Regarding `O=[N+]([O-])c1cnc(Sc2nnc(O)n2-c2ccc3c(c2)OCCO3)s1`, the IC50 in data set [6] came out at 0.108 µM.
As to `CCSc1nnc(O)n1-c1ccccc1`, the inhibition entry in data set [2] is “inactive”. This compound yielded an inhibition in [3] of 16%.
Take `O=[N+]([O-])c1ccc(-n2c(O)nnc2Sc2ncc([N+](=O)[O-])s2)cc1`: the inhibition in data set [4] stood at 20%. In data set [5], this compound had an IC50 of over 100 µM.
`O=[N+]([O-])c1cnc(Sc2nnc(O)n2-c2ccc(F)c(F)c2)s1` showed an inhibition in data set [2] of 73%.
As to `Fc1ccc(CSc2nnc(SCc3ccc(F)cc3)s2)cc1`, the inhibition entry in data set [2] was “inactive”.
Regarding `O=C(Nc1nnc(Sc2ncc([N+](=O)[O-])s2)s1)c1ccc(F)cc1`, the inhibition entry in data set [2] was “inactive”.
